Bioassay records from PubChem.
Calb FLC – C. albicans growth inhibition with fluconazole, primary screen, CaCi-2 strain, Alamar Blue fluorescence. C. albicans CaCi-2 (fluconazole-resistant clinical isolate) + fluconazole, 48 h. hit rate 0.57% among 300,000. AID 1979, 2009. growth inhibition, % (concentration not given with the values);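 active = growth inhibition above about 58% in most replicates, limit read from the data, passing the limit was not always enough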;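 also: all wells also contain fluconazole at 8 µg/ml as a sub-toxic cotreatment; 0% = median of DMSO wells and 100% = median of geldanamycin control wells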
SKKanGAS inh – S. pyogenes SKKanGAS growth inhibitors in kanamycin, primary screen, streptokinase expression inhibitor project, SKKanGAS strain, BacTiter-Glo luminescence; 6 h; inhibition, % at 7.5 µM; hit rate 1.3% among 300,000; AID 1662, 2009;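 active = mean replicate score, as percent of positive control median, at least 50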;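 also: strain carries kanamycin resistance gene driven by streptokinase promoter and grows in 40 µg/ml kanamycin; loss of luminescence reflects streptokinase promoter inhibition or plain growth inhibition; 0% = median of DMSO wells and 100% = positive control at its reference dose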
ASAP1 inh – inhibitors of human ASAP1 ArfGAP activity, primary screen, biochemical, fluorescence polarization; inhibition, % at 16.5 µM; AID 624377, 2012; hit rate 0.19% among 360,000; Arf-GAP with SH3 domain, ANK repeat and PH domain-containing protein 1 (Homo sapiens), …; ASAP1-stimulated ARF1 GTP hydrolysis, GDP FP detection; in the data active = inhibition above about 25%;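 also: 0% = vehicle with enzyme and substrate and 100% = no enzyme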
Target sequence (Q9ULH1 325-724 limits assumed): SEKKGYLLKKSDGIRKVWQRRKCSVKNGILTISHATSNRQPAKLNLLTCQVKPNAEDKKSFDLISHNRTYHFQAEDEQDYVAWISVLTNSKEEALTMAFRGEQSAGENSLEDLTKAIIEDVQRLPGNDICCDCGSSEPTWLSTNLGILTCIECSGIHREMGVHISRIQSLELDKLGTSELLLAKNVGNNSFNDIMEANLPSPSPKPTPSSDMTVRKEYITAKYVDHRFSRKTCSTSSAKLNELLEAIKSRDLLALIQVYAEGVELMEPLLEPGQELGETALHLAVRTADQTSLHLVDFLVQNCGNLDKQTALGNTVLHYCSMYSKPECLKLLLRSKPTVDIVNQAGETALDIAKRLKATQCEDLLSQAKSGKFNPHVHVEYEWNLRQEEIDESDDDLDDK
HGIII-sPLA2 inh – human group III sPLA2 inhibitors, primary screen, biochemical, QFRET, BODIPY PC-A2 liposome substrate; hit rate 0.56% among 370,000; Group 3 secretory phospholipase A2 (Homo sapiens), Q9NZ20; inhibition, % at 12.2 µM; QFRET BODIPY PC-A2 liposome hydrolysis, fluorescence;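 active = inhibition above mean plus 3 SD of compounds lying within the high and low control bounds, cut at about 19% in these data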;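 also: 0% = median of test compound wells and 100% = no enzyme DMSO wells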
ARFGAP1 inh – inhibitors of rat ARFGAP1 GAP activity, primary screen, biochemical, fluorescence polarization, GDP tracer; Arfgap1-stimulated ARF1 GTP hydrolysis, GDP FP detection; inhibition, % at 16.5 µM; hit rate 0.26% among 360,000;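 active = inhibition above a per-plate limit, mean inhibition of low control wells plus 3 SD, cut at about 25% in these data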;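 also: 0% = DMSO wells with enzyme and 100% = wells lacking Arfgap1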
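Assay system: Rat Arfgap1 GAP domain (His6, aa 1-136), purified enzyme | Buffer or medium: HEPES 25 mM pH 7.5, NaCl 150 mM, MgCl2, DTT | Schedule: GTP hydrolysis reaction 2 h at 25 °C | Signal: FP of antibody-bound GDP Alexa 633 tracer, ex 620/em 688 nm | Measure: Percent inhibition of Arfgap1-stimulated GTP hydrolysis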
ASAP1 inh confirm – ASAP1 GAP activity inhibitors, confirmation, biochemical, fluorescence polarization, human, triplicate. ASAP1-stimulated Arf1 GTPase, GDP fluorescence polarization. shares compounds with ASAP1 inh. AID 624431, 2012. hit rate 37% among 620. inhibition, % at 16.5 µM;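 active = mean inhibition over triplicates exceeds the hit threshold derived for the earlier primary screening run, cut at about 25% in these data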
* marks the source's active call; other numbers are inactive results. Most compounds without a hit are left out; they make up all but 2.3% or so of the library.

`O=C(Cn1nc(-c2ccc3c(c2)OCCO3)ccc1=O)Nc1ccc(-n2cnnn2)cc1` gave Calb FLC 0, SKKanGAS inh 0, ASAP1 inh 36*, HGIII-sPLA2 inh -2, ARFGAP1 inh 11 and ASAP1 inh confirm 36*.
Screening OC[C@@H]1CN(Cc2ccc(-c3ccccc3)cc2)C[C@H](n2cnc3c(Nc4ccccc4)ncnc32)O1 returned ASAP1 inh 26*, HGIII-sPLA2 inh -27, ARFGAP1 inh 11 and ASAP1 inh confirm 12.
`COC(=O)[C@]12CCCCC=C1N(Cc1ccc(OC)cc1)C(=O)[C@@H]2CC(=O)NCC1CCCCC1` gave HGIII-sPLA2 inh -16.
For COc1ccccc1Oc1cc(F)nc(N)n1 the results were Calb FLC -16, SKKanGAS inh 1, ASAP1 inh 26*, HGIII-sPLA2 inh 5, ARFGAP1 inh 11 and ASAP1 inh confirm 2.
`CCOc1ccc(Br)cc1S(=O)(=O)Nc1ccc(C(=O)OCC(=O)N(C)c2ccccc2)cc1` gave Calb FLC 4, SKKanGAS inh 24, ASAP1 inh 26*, HGIII-sPLA2 inh -34, ARFGAP1 inh 0 and ASAP1 inh confirm 10.
`CC(C)NC(=O)C(=O)Nc1cc2c3c(c1)CCC(=O)N3CCC2` gave Calb FLC -10, SKKanGAS inh -2, ASAP1 inh -7, HGIII-sPLA2 inh 0 and ARFGAP1 inh 3.
Screening CCOC(=O)Nc1ccc2c(c1)C(=NO)c1ccccc1-2 returned ASAP1 inh 28*, HGIII-sPLA2 inh -28, ARFGAP1 inh 12 and ASAP1 inh confirm 21.
CCOC(=O)[C@@]12CCCC=C1N(CCc1ccc(Cl)cc1)C(=O)[C@H]2CC(=O)N1CCSCC1 was read as HGIII-sPLA2 inh 1.
Screening CC(=O)C1=C(C)OC2(O)c3ccccc3C(=O)C12O (stereo unspecified) returned Calb FLC 35, SKKanGAS inh -11, ASAP1 inh 43*, HGIII-sPLA2 inh 1, ARFGAP1 inh 14 and ASAP1 inh confirm 9.
For CN(C(=O)CSc1nncn1C)C1CCCN(Cc2ccccc2F)C1 (stereo unspecified) the results were Calb FLC 2, SKKanGAS inh -1, ASAP1 inh 31*, HGIII-sPLA2 inh 2, ARFGAP1 inh 15 and ASAP1 inh confirm 1.
For O=C1NC(Cc2c[nH]c3ccccc23)C(=O)N1Cc1ccc(CN2C(=O)NC(Cc3c[nH]c4ccccc34)C2=O)cc1 (stereo unspecified) the results were Calb FLC -3, SKKanGAS inh -10, ASAP1 inh 29*, HGIII-sPLA2 inh -144, ARFGAP1 inh 8 and ASAP1 inh confirm 13.
Screening CC(=O)c1ccc(CCCCc2ccc(C(C)=O)cc2)cc1 returned ASAP1 inh 25*, HGIII-sPLA2 inh -8, ARFGAP1 inh -7 and ASAP1 inh confirm 1.
Screening CN1CCC(N[C@@H](Cc2ccccc2)C(=O)NCCCc2ccccc2)(C(=O)NCCc2c[nH]c3ccccc23)CC1 returned HGIII-sPLA2 inh -56.
COc1ccc(O)c(/C=N/Nc2nc(C)cc(-c3ccccc3)n2)c1 was read as Calb FLC 2, SKKanGAS inh 24, ASAP1 inh -13, HGIII-sPLA2 inh 5 and ARFGAP1 inh 10.
COc1ccc(OCc2cc(C(=O)NC3CCOCC3)no2)c2ccccc12 was read as Calb FLC 31, SKKanGAS inh 11, ASAP1 inh 30*, HGIII-sPLA2 inh 0, ARFGAP1 inh 0 and ASAP1 inh confirm 2.
